Reference: ChEMBL document CHEMBL4052589, “Discovery of Imidazo[1,2-a]pyridine Ethers and Squaramides as Selective and Potent Inhibitors of Mycobacterial Adenosine Triphosphate (ATP) Synthesis” (J Med Chem, 2017)
≈ marks a conversion by molar mass, not a printed value. Calls of active or inactive are those of the source. No cut-off for these calls is given here.

Legend:
[1] = tested on: Mycobacterium tuberculosis; assay: Antimycobacterial activity against Mycobacterium tuberculosis H37Rv by turbidometric method; type: functional
In short: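 MIC taken as the minimum concentration inhibiting M. tuberculosis growth by 80%.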

[2] = Inhibition of ATP synthase in Mycobacterium smegmatis inverted membrane vesicles using NADH as substrate incubated for 60 mins by luciferin-luciferase reaction based bioluminescence assay; parameters: species or system Mycolicibacterium smegmatis
In short: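 ATP made by oxidative phosphorylation in M. smegmatis inverted membrane vesicles (IMVs), driven by NADH with ADP and Pi as ATP synthase substrates. ATP was read by luminescence. IC50 was taken from dose-response testing.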

[3] = tested on: Plasma; assay: Drug uptake in BALB/c mouse plasma at 100 mg/kg, po in presence of pan CYP inhibitor ABT by LC-MS/MS method; type: ADME, organism-based; settings: in vivo
[4] = tested on: Mycobacterium tuberculosis; assay: Bactericidal activity against Mycobacterium tuberculosis H37Rv; type: functional
[5] = Lipophilicity, log D of compound; type: physicochemical; settings: octanol/water
[6] = Selectivity index, ratio of IC50 for human A549 cells to MIC for Mycobacterium tuberculosis H37Rv; type: toxicity; settings: read-out: Selectivity Index
In short: (§1)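 Cytotoxicity index is MMIC divided by M. tuberculosis MIC. MMIC is the minimum concentration inhibiting A549 or THP1 proliferation by 50%. MIC is the concentration giving 80% growth inhibition.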

[7] = Selectivity index, ratio of IC50 for human THP1 cells to MIC for Mycobacterium tuberculosis H37Rv; type: toxicity; settings: read-out: Selectivity Index; in short: as §1
[8] = tested on: Mycobacterium tuberculosis; assay: Antimycobacterial activity against Mycobacterium tuberculosis H37Rv infected in BALB/c mouse assessed as bacterial growth inhibition at 100 to 200 mg/kg, po qd administered […] for 2 weeks; type: functional, organism-based
[9] = tested on: Mus musculus; assay: Time required for free plasma concentration to maintain above in vitro MIC for Mycobacterium tuberculosis H37Rv in BALB/c mouse infected with Mycobacterium tuberculosis H37Rv at 100 mg/kg, po in presence of pan CYP inhibitor ABT
[10] = tested on: Plasma; assay: Ratio of free plasma concentration in BALB/c mouse infected with Mycobacterium tuberculosis H37Rv in absence of pan CYP inhibitor ABT to presence of pan CYP inhibitor ABT; type: ADME
[11] = tested on: Mycolicibacterium smegmatis; assay: Inhibition of oxygen consumption in Mycobacterium smegmatis inverted membrane vesicles lacking cytochrome bc1 complex treated between 250 to 450 secs post NADH addition; type: functional
[12] = tested on: Mycolicibacterium smegmatis; assay: Inhibition of cytochrome c oxidase in Mycobacterium smegmatis inverted membrane vesicles lacking cytochrome-bd complex assessed as reduction of oxygen consumption treated between 250 to 450 secs post NADH addition
[13] = tested on: Mycolicibacterium smegmatis; assay: Selectivity ratio of IC50 for NDH2 in Mycobacterium smegmatis inverted membrane vesicles using NADH as substrate to IC50 for SDH in Mycobacterium smegmatis inverted membrane vesicles using succinate as substrate
[14] = tested on: Mycolicibacterium smegmatis; assay: Selectivity ratio of IC50 for NADH dependent ATP synthesis in Mycobacterium smegmatis inverted membrane vesicles lacking cytochrome-bc1 complex to IC50 for cytochrome c oxidase in Mycobacterium smegmatis inverted membrane vesicles assessed as decrease in NADH dependent ATP synthesis

**Q.** Which MIC80 [1] does the source give for Cc1ccc2nc(-c3ccc(F)cc3)c(OCCCNc3ccc(F)c(C)c3)n2c1 here?
**A.** 0.03 µM (≈ 0.0122 µg/mL)

**Q.** What about the IC50 [2] of the same molecule?
**A.** 0.005 µM

**Q.** And the Drug uptake [3]?
**A.** Active

**Q.** And the MBC [4]?
**A.** > 100 µM

**Q.** Which MIC80 [1] does the source give for Cc1ccc2nc(-c3ccc(F)cc3)c(OCCNCc3ccc(C)c(F)c3)n2c1 here?
**A.** 0.6 µM (≈ 0.244 µg/mL)

**Q.** And the IC50 [2]?
**A.** 0.07 µM

**Q.** Which MIC80 [1] does the source give for Clc1ccc2nc(-c3ccccc3)c(OCCN3CCOCC3)n2c1 here?
**A.** > 200 µM

**Q.** What about the IC50 [2] of the same molecule?
**A.** 36.1 µM

**Q.** And the logD [5]?
**A.** 3.3

**Q.** What about the Selectivity ratio [6] of the same molecule?
**A.** 0.5

**Q.** What about the Selectivity ratio [7] of the same molecule?
**A.** 0.5

**Q.** With O=c1c(NCc2ccccn2)c(-c2ccc(N3CCOCC3)cc2)c1=O as the molecule, how does the MIC80 [1] read?
**A.** 0.5 to 0.8 µM (≈ 0.175 to 0.28 µg/mL)

**Q.** And the IC50 [2]?
**A.** 0.03 µM

**Q.** What about the “growth inhibition (GI)” value [8] of the same molecule?
**A.** Active

**Q.** And the Time [9]?
**A.** 15 h

**Q.** What about the Ratio [10] of the same molecule?
**A.** 300

**Q.** With O=c1c(NCc2cnccn2)c(-c2ccc(N3CCOCC3)cc2)c1=O as the molecule, how does the MIC80 [1] read?
**A.** 3.12 to 12.5 µM (≈ 1.09 to 4.38 µg/mL)

**Q.** What about the IC50 [2] of the same molecule?
**A.** 0.77 µM

**Q.** Which MIC80 [1] does the source give for Clc1ccc2nc(-c3ccccc3)c(OCCCOc3ccccc3)n2c1 here?
**A.** < 0.5 µM

**Q.** And the IC50 [2]?
**A.** < 0.02 µM

**Q.** And the MBC [4]?
**A.** > 100 µM

**Q.** For Cc1ccc2nc(-c3ccc(F)cc3)c(OCCOc3ccc(F)cc3)n2c1, which MIC80 [1] is on record?
**A.** 3.1 µM (≈ 1.18 µg/mL)

**Q.** And the IC50 [2]?
**A.** 0.02 µM

**Q.** And the inhibition [11]?
**A.** inactive

**Q.** What about the inhibition [12] of the same molecule?
**A.** Active

**Q.** With Cc1ccc2nc(-c3ccc(F)cc3)c(OCCNC(=O)c3ccc(C)nc3)n2c1 as the molecule, how does the MIC80 [1] read?
**A.** > 200 µM

**Q.** And the IC50 [2]?
**A.** 7.2 µM

**Q.** For Cc1ccc2nc(-c3ccc(F)cc3)c(OCCCOc3cncc(F)c3)n2c1, which MIC80 [1] is on record?
**A.** < 0.6 µM

**Q.** What about the IC50 [2] of the same molecule?
**A.** 0.06 µM

**Q.** With Cc1ccc2nc(-c3ccc(F)cc3)c(OCCNS(=O)(=O)c3ccc(F)c(Cl)c3)n2c1 as the molecule, how does the MIC80 [1] read?
**A.** 3.1 µM (≈ 1.48 µg/mL)

**Q.** And the IC50 [2]?
**A.** 0.4 µM

**Q.** What does the source list for Cc1ccc2nc(-c3ccc(F)cc3)c(OCCCNc3cnc(C)c(Br)c3)n2c1?
**A.** MIC80 [1]: 0.8 µM (≈ 0.375 µg/mL); IC50 [2]: 0.21 µM

**Q.** With Cc1ccc2nc(-c3ccc(F)cc3)c(OCCCNS(=O)(=O)c3ccc(F)cc3)n2c1 as the molecule, how does the MIC80 [1] read?
**A.** 1.6 µM (≈ 0.732 µg/mL)

**Q.** And the IC50 [2]?
**A.** 0.7 µM

**Q.** Which results are given for Cc1ccc2nc(-c3ccccc3)c(OCCOc3ccc(F)cc3)n2c1?
**A.** MIC80 [1]: < 1 µM; IC50 [2]: 0.05 µM; inhibition [11]: inactive; inhibition [12]: Active

**Q.** What does the source list for Cc1ccc2nc(-c3ccccc3)c(OCCCOc3ccccc3)n2c1?
**A.** MIC80 [1]: < 0.5 µM; IC50 [2]: 0.03 µM; inhibition [11]: inactive; inhibition [12]: Active

**Q.** For O=c1c(NCc2ccccc2)c(-c2ccc(N3CCOCC3)cc2)c1=O, which MIC80 [1] is on record?
**A.** > 100 µM

**Q.** And the IC50 [2]?
**A.** > 100 µM

**Q.** For Fc1ccc(OCCOc2c(-c3ccccc3)nc3ccccn23)cc1, which MIC80 [1] is on record?
**A.** < 0.8 µM

**Q.** And the IC50 [2]?
**A.** 0.08 µM

**Q.** What does the source list for Cc1ccc2nc(-c3ccc(F)cc3)c(OCCCOc3cncnc3)n2c1?
**A.** MIC80 [1]: 6.9 µM (≈ 2.61 µg/mL); IC50 [2]: 5.6 µM; inhibition [11]: inactive; inhibition [12]: Active

**Q.** Which results are given for Cc1ccc2nc(-c3ccc(F)cc3)c(OCCCOc3ccc(C)nc3)n2c1?
**A.** MIC80 [1]: < 0.8 µM; IC50 [2]: < 0.02 µM

**Q.** With COc1nc2ccc(Br)cc2cc1[C@@H](c1ccccc1)[C@@](O)(CCN(C)C)c1cccc2ccccc12 as the molecule, how does the Ratio IC50 [13] read?
**A.** 1.5

**Q.** What about the inhibition [11] of the same molecule?
**A.** inactive

**Q.** And the inhibition [12]?
**A.** inactive

**Q.** What about the Ratio IC50 [14] of the same molecule?
**A.** 2

**Q.** With Cc1ccc2nc(-c3ccc(F)cc3)c(OCCCNc3ccc(F)c(C)n3)n2c1 as the molecule, how does the MIC80 [1] read?
**A.** < 0.5 µM

**Q.** What about the IC50 [2] of the same molecule?
**A.** 0.06 µM

**Q.** What about the MBC [4] of the same molecule?
**A.** > 100 µM

**Q.** With CC(Nc1c(-c2ccc(N3CCOCC3)cc2)c(=O)c1=O)c1ccccn1 (configuration not stated) as the molecule, how does the MIC80 [1] read?
**A.** > 100 µM

**Q.** What about the IC50 [2] of the same molecule?
**A.** > 25 µM

**Q.** With COCCCOc1c(-c2ccccc2)nc2ccccn12 as the molecule, how does the MIC80 [1] read?
**A.** > 15 µM

**Q.** And the IC50 [2]?
**A.** 18.9 µM

**Q.** Which results are given for COc1ncc(NCCCOc2c(-c3ccc(F)cc3)nc3ccc(C)cn23)cc1C?
**A.** MIC80 [1]: < 0.8 µM; IC50 [2]: 0.08 µM

**Q.** Which MIC80 [1] does the source give for NNC(=O)c1ccncc1 [ISONIAZID] here?
**A.** 0.02 µM (≈ 0.00274 µg/mL)

**Q.** Which MIC80 [1] does the source give for Cc1cnc(CNc2c(-c3ccc(C(F)(F)F)cc3)c(=O)c2=O)cn1 here?
**A.** 50 µM (≈ 17.4 µg/mL)

**Q.** And the IC50 [2]?
**A.** 8.4 µM

**Q.** What does the source list for Cc1ccc2nc(-c3ccc(F)cc3)c(OCCCN3CCN(c4ccccc4)CC3)n2c1?
**A.** MIC80 [1]: < 0.8 µM; IC50 [2]: 0.05 µM

**Q.** For Cc1ccc2nc(-c3ccc(F)cc3)c(OCCCOc3cccnc3)n2c1, which MIC80 [1] is on record?
**A.** < 0.9 µM

**Q.** And the IC50 [2]?
**A.** 0.16 µM

**Q.** For Cc1ccc2nc(-c3ccccc3)c(OCCCN3CCN(C)CC3)n2c1, which MIC80 [1] is on record?
**A.** > 200 µM

**Q.** And the IC50 [2]?
**A.** 6.4 µM

**Q.** What does the source list for N#Cc1ccc2nc(-c3ccccc3)c(OCCCOc3ccccc3)n2c1?
**A.** MIC80 [1]: > 250 µM; IC50 [2]: > 100 µM

**Q.** For N#Cc1ccc(-c2c(NCc3ccccn3)c(=O)c2=O)cc1, which MIC80 [1] is on record?
**A.** 100 µM (≈ 28.9 µg/mL)

**Q.** And the IC50 [2]?
**A.** 66.6 µM

**Q.** Which results are given for Cc1ccc2nc(-c3ccc(F)cc3)c(OCCCOc3ccc(C)nc3C)n2c1?
**A.** MIC80 [1]: 6.3 µM (≈ 2.55 µg/mL); IC50 [2]: 0.09 µM

**Q.** For c1ccc(OCCCOc2c(-c3ccccc3)nc3ccccn23)cc1, which MIC80 [1] is on record?
**A.** 1.6 µM (≈ 0.551 µg/mL)

**Q.** What about the IC50 [2] of the same molecule?
**A.** 0.13 µM

**Q.** Which results are given for O=c1c(NCc2ccc(-c3ccccc3)cn2)c(-c2ccc(N3CCOCC3)cc2)c1=O?
**A.** MIC80 [1]: > 100 µM; IC50 [2]: 9.5 µM

**Q.** What does the source list for O=c1c(NCc2ccccn2)c(-c2ccc(C(F)(F)F)cc2)c1=O?
**A.** MIC80 [1]: 6.2 µM (≈ 2.06 µg/mL); IC50 [2]: 0.3 µM

**Q.** For CO[C@H]1/C=C/O[C@@]2(C)Oc3c(C)c(O)c4c(O)c(c(/C=N/N5CCN(C)CC5)c(O)c4c3C2=O)NC(=O)/C(C)=C\C=C\[C@H](C)[C@H](O)[C@@H](C)[C@@H](O)[C@@H](C)[C@H](OC(C)=O)[C@@H]1C [RIFAMPIN], which MIC80 [1] is on record?
**A.** 0.004 µM (≈ 0.00329 µg/mL)

**Q.** Which MIC80 [1] does the source give for Fc1ccc(OCCOc2c(-c3ccccc3)nc3ccc(Cl)cn23)cc1 here?
**A.** < 1 µM

**Q.** What about the IC50 [2] of the same molecule?
**A.** 0.04 µM

**Q.** What about the inhibition [11] of the same molecule?
**A.** inactive

**Q.** What about the inhibition [12] of the same molecule?
**A.** Active
